Measurements taken from PMC9126795 (eBioMedicine, 2022).
Read-outs that look alike come from different tables or passages of the source.

How the values were obtained:
[1] = assay type: in vivo, human
Method in brief: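 Cirrhosis patients (3 per dose level) received a single 4 h IV infusion on Day −7 before the first cycle. Cmax, Tmax, t1/2 and AUC were derived by non-compartmental analysis, with the last concentration extrapolated assuming constant elimination.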

[2] = system: patients with HCV and HBV liver cirrhosis; test: Liver stiffness measure; assay type: in vivo, human; conditions: 12 weeks
Method in brief: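 Liver stiffness was measured by FibroScan at baseline and 12 weeks post-treatment in cirrhosis patients. Dosing was 280 mg/m² test compound by 4 h IV infusion twice weekly for 12 weeks. Thirteen patients were analysed, and the change relative to baseline was computed, including the ≥10% decrease subset among Child–Pugh B patients.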

PRI-724
PRI-724 AUC 0-24h ([1]; 140 mg/m^2/4h, Max): 4660 ng·h/mL
PRI-724 Cmax ([1]; 140 mg/m^2/4h, Max): 1520 ng/mL
PRI-724 Tmax ([1]; 140 mg/m^2/4h, Max): 4 h
PRI-724 AUC 0-24h ([1]; 140 mg/m^2/4h, Mean): 3740 ng·h/mL
PRI-724 Cmax ([1]; 140 mg/m^2/4h, Mean): 1150 ng/mL
PRI-724 AUC 0-24h ([1]; 140 mg/m^2/4h, Median): 3770 ng·h/mL
PRI-724 Cmax ([1]; 140 mg/m^2/4h, Median): 1030 ng/mL
PRI-724 AUC 0-24h ([1]; 140 mg/m^2/4h, Min): 2790 ng·h/mL
PRI-724 Cmax ([1]; 140 mg/m^2/4h, Min): 888 ng/mL
PRI-724 Tmax ([1]; 140 mg/m^2/4h, Min): 1 h
PRI-724 AUC 0-24h ([1]; 280 mg/m^2/4h, Max): 7500 ng·h/mL
PRI-724 Cmax ([1]; 280 mg/m^2/4h, Max): 2590 ng/mL
PRI-724 Tmax ([1]; 280 mg/m^2/4h, Max): 4 h
PRI-724 AUC 0-24h ([1]; 280 mg/m^2/4h, Mean): 5700 ng·h/mL
PRI-724 Cmax ([1]; 280 mg/m^2/4h, Mean): 1710 ng/mL
PRI-724 AUC 0-24h ([1]; 280 mg/m^2/4h, Median): 5960 ng·h/mL
PRI-724 Cmax ([1]; 280 mg/m^2/4h, Median): 1780 ng/mL
PRI-724 AUC 0-24h ([1]; 280 mg/m^2/4h, Min): 2650 ng·h/mL
PRI-724 Cmax ([1]; 280 mg/m^2/4h, Min): 757 ng/mL
PRI-724 Tmax ([1]; 280 mg/m^2/4h, Min): 1 h
PRI-724 AUC 0-24h ([1]; 380 mg/m^2/4h, Max): 16000 ng·h/mL
PRI-724 Cmax ([1]; 380 mg/m^2/4h, Max): 4730 ng/mL
PRI-724 Tmax ([1]; 380 mg/m^2/4h, Max): 4 h
PRI-724 AUC 0-24h ([1]; 380 mg/m^2/4h, Mean): 11800 ng·h/mL
PRI-724 Cmax ([1]; 380 mg/m^2/4h, Mean): 3530 ng/mL
PRI-724 AUC 0-24h ([1]; 380 mg/m^2/4h, Median): 11900 ng·h/mL
PRI-724 Cmax ([1]; 380 mg/m^2/4h, Median): 3540 ng/mL
PRI-724 AUC 0-24h ([1]; 380 mg/m^2/4h, Min): 7940 ng·h/mL
PRI-724 Cmax ([1]; 380 mg/m^2/4h, Min): 2590 ng/mL
PRI-724 Tmax ([1]; 380 mg/m^2/4h, Min): 1 h
Patients with CP class B whose LSM decreased by ≥10% relative to baseline [2]: four of six patients
